Compound activity deposited in PubChem by several laboratories.
The list is not random: actives were taken first. Their share in the collection is about 4.1%.
MEKK2 mut-MEK5: signal of MEK5 binding to mutant human MEKK2 PB1 domain | bead flow cytometry, Alexa488-MEK5 binding to MEKK2 mutant | percent response, % at 10 µM | actives 0.35% (n = 290,000) | AID 1530; in the data active = percent response above about 24%, passing the limit was not always enough
MEKK3 PB1 HTS: MEKK3-MEK5 PB1 interaction, increase or decrease; actives 1.4% (n = 290,000); bead-based flow cytometry, Alexa488-MEK5 binding to MEKK3; actives lie on both sides; 0 = blocked by unlabeled MEK5, 100 = vehicle; binding response (% of control), % at 10 µM; AID 1529; Q99759;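 active = binding response more than 3 SD above or below the average of its plate-row segment, actives on both sides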;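 note: Alexa488 bead fluorescence after subtracting the streptavidin-only scavenger bead signal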
Target sequence (Q99759 whole entry, looked up): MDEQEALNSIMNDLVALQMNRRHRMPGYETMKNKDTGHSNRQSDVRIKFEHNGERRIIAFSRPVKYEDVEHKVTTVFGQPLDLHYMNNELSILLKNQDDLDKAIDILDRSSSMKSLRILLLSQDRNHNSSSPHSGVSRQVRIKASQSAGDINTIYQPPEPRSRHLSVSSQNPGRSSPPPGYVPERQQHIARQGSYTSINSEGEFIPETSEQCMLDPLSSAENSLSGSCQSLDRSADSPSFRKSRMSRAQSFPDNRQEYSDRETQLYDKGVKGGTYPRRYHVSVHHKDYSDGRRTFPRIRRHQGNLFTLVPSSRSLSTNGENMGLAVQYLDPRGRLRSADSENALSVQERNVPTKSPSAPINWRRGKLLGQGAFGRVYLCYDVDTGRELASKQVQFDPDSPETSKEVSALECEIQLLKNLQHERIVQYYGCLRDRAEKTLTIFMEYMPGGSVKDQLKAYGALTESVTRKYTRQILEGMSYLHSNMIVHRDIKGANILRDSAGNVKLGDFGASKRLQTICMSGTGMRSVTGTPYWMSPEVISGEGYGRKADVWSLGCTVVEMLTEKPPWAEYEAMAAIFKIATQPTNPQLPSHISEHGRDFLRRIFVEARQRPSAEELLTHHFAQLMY
T cruzi repl: blocks replication of Trypanosoma cruzi | actives 1.4% (n = 300,000) | inhibition, % (no concentration beside the values) | T. cruzi beta-gal in NIH3T3, luminescence, 90 h;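 active = mean inhibition across valid replicates above about 55%, limit read from the data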;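 note: signal also drops with host cell toxicity which is not excluded here; 0% = plate median of DMSO wells and 100% = zero luminescence signal; higher percent means less beta-gal luminescence so fewer parasites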
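Material: NIH/3T3 host cells with β-galactosidase reporter T. cruzi; Input: 5,000 host fibroblasts per well; Medium: DMEM, 2% fetal bovine serum; Compound: 50 nL DMSO compound solution per well; Schedule: 3 h host attachment, then at least 90 h co-culture; Detection: luminescent β-galactosidase signal after 60 min lysis.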
DNA FID counter-1: counter-screen for HCV NS3 helicase inhibitors: DNA intercalator displacement. DNA fluorescent intercalator displacement, fluorescence. inhibition, % at 7.9 µM. actives 0.17% (n = 290,000);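 note: 0% = vehicle and 100% = reference compound; higher means more ethidium bromide displaced from hairpin DNA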
MEKK2 WT-MEK5: raises or lowers MEK5 binding to wildtype human MEKK2 PB1 domain | Q9Y2U5 | bead flow cytometry, Alexa488-MEK5 binding to MEKK2 WT; actives lie on both sides | binding response (% of control), % at 10 µM | actives 1.1% (n = 290,000) | AID 1531; in the data active = binding response below about 67% or above about 130%
HCV NS3 hel inh: HCV NS3 helicase inhibition; NS3 helicase DNA unwinding, Cy5 molecular beacon fluorescence; inhibition, % at 10.9 µM; actives 0.56% (n = 290,000); AID 1800;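 active = inhibition above the mean of all tested compounds plus 3 SD, set per campaign, cut at about 35% in these data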;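 note: 0% = DMSO wells and 100% = thioflavine S control wells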
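Control set: DMSO versus 110 µM thioflavine S; Material: NS3 helicase fragment of HCV; Measured by: Cy5 fluorescence at 0 and 60 min, beacon hairpin quenching; Read-out basis: percent inhibition from t60/t0 fluorescence ratio; Times: reaction time 60 min, 25 °C; Repeats: single replicate; Compound dosing: single dose, 10.9 µM nominal final, DMSO 0.8% final.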
NS3 helicase cf: HCV NS3 helicase inhibition, confirmation assay; actives 31% (n = 1,600); inhibition, % at 10.9 µM; NS3 helicase DNA unwinding, Cy5 molecular beacon fluorescence; shares compounds with HCV NS3 hel inh;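 active = inhibition above the mean of all tested compounds plus 3 SD, cutoff set per campaign, cut at about 36% in these data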
DNA FID counter-2: displaces DNA intercalator in HCV helicase counter-screen; inhibition, % at 7.9 µM; actives 4% (n = 1,600); shares compounds with HCV NS3 hel inh; DNA fluorescent intercalator displacement, fluorescence;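 note: 0% = vehicle and 100% = reference compound; higher means more displacement of ethidium bromide from the DNA hairpin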
FID counter DR: counter-screen for HCV NS3 helicase inhibitors: DNA intercalator displacement dose response. shares compounds with HCV NS3 hel inh. fluorescent intercalator displacement from DNA, fluorescence. IC50, µM. 120 tested, under 10 active. AID 2172; call rule not given here
Numbers without * were called inactive; . = no result shown. Cut-off read from the data, not from the text of the source, unless noted: active = inhibition above about 37%; inactive = the rest.

SMILES	MEKK2 mut-MEK5	MEKK3 PB1 HTS	T cruzi repl	DNA FID counter-1	MEKK2 WT-MEK5	HCV NS3 hel inh	NS3 helicase cf	DNA FID counter-2	others
Cc1ccc(S(=O)(=O)Nc2nc3ccccc3nc2NCc2ccco2)cc1	-15	83	-29	-9	80	36*	40*	-1
CCCCn1c(N)c(N(CC(C)C)C(=O)C(C)SCc2nc3sc(C)c(C)c3c(=O)[nH]2)c(=O)[nH]c1=O (stereo not drawn)	.	.	8	.	.	.	.	.
COc1cc(C(=O)Nc2cc(C)ccn2)ccc1OCC(=O)N1CCOCC1	3	100	-9	-22	101	4	.	.
Cc1cc(NC(=O)CSc2cn(CC(=O)N(C(C)C)C(C)C)c3ccccc23)no1	3	98	1	-47	100	2	.	.
CCN(C(=S)NCCOC)c1cccc2ccccc12	2	102	-11	-15	101	44*	1	-31
CCOC(=O)C(NC(C)=O)(NC(C)C)C(F)(F)F (stereo not drawn)	-2	98	-7	1	97	13	.	.
Cc1ccc(-n2nc3ccc(N)cc3n2)cc1Cl	1	108	-10	2	107	23	.	.
O=C(O)CC(C(=O)O)N1C(=O)/C(=C/C=C/c2ccco2)SC1=S (stereo not drawn)	-24	81	-1	0	81	74*	87*	-3
Cc1cc(OCc2nn[nH]n2)c2c(C)c(CC(=O)O)c(=O)oc2c1	0	99	-10	2	100	1	.	.
Cc1cc(NS(=O)(=O)c2ccc(NC(=O)/C=C/c3c(F)cccc3Cl)cc2)nc(C)n1	5	97	18	-26	99	36*	-22	-6
O=c1cc(-c2ccc([N+](=O)[O-])cc2)nc2cc(-c3ccc(Cl)cc3)[nH]n12	13	98	.	-4	108	48*	30	-1
COc1ccc(CCNC(=O)CN(c2cc(OC)ccc2OC)S(=O)(=O)c2ccccc2)cc1	1	103	14	-45	99	-8	.	.
CC(=O)Nc1ccccc1C(=O)C(=O)Nc1cccc(C(=O)NCc2ccccc2)c1	-2	96	-14	-18	95	12	.	.
Cc1ccc(-c2nc(NC(=O)c3nn(C)cc3[N+](=O)[O-])sc2C)cc1	-6	93	26	-10	102	-13	.	.
Cc1nc([N+](=O)[O-])cn1CC(O)c1ccc(-c2ccccc2)cc1 (stereo not drawn)	18	120	5	-8	102	45*	-6	0
CCOC(=O)C1=C(O)/C(=C/c2ccc(OCC(=O)O)c(OC)c2)SC1=Nc1ccc(OC)cc1	5	113	5	-24	110	36*	42*	-16
COc1ccccc1C(=O)C1CCCN(C(=O)c2snnc2C)C1 (stereo not drawn)	8	101	-2	-10	100	5	.	.
CCOC(=O)C1=NN(C(=O)c2ccc(OC)cc2)C(O)(c2ccc(Cl)cc2)C1 (stereo not drawn)	-2	95	4	-45	97	16	.	.
O=C(O)CCCC(=O)N1N=C(c2c(-c3ccccc3)c3cc(Cl)ccc3[nH]c2=O)CC1c1cccs1 (stereo not drawn)	1	98	3	-48	103	25	.	.
COc1ccc(NC(=O)c2c[nH]n3c(=O)cc(C4CCN(C(=O)OC(C)(C)C)CC4)nc23)cc1Cl	-18	97	7	-22	82	36*	52*	-28
COc1ccccc1OCCCOc1cccc(/C=C2\SC(=O)NC2=O)c1	7	110	9	-37	110	44*	68*	-9	FID counter DR=>79
COc1ccc(-c2cc3ccccc3n2CC(O)Cn2nc(C)cc2C)cc1 (stereo not drawn)	6	107	18	-25	107	-7	.	.
